Assay results from ChEMBL document CHEMBL1129540, “Synthesis and cytotoxicity of 1,2-disubstituted naphth[2,3-d]imidazole-4,9-diones and related compounds” (1996).

How the values were obtained:
Type in all cases: functional
[1] = tested on: SF-539; assay: In vitro inhibitory activity against CNS SF-539 cancer cell line; settings: Homo sapiens
Procedure, shortened: (§1)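 Tested in the National Cancer Institute's in vitro disease-oriented tumor cell line screen. Dose-response curves were recorded for each cell line, and values are reported as log GI50, the compound concentration that inhibits cell growth by 50%.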

[2] = tested on: NCI-H522; assay: In vitro inhibitory activity against non small lung […]H522 cancer cell line; settings: Homo sapiens; procedure, shortened: as §1
[3] = tested on: OVCAR-3; assay: In vitro inhibitory activity against ovarain OVCAR-3 cancer cell line; settings: Homo sapiens; procedure, shortened: as §1
[4] = In vitro inhibitory activity against small cell lung DMS 114 cancer cell line; settings: Homo sapiens, Cancer cell lines; procedure, shortened: as §1
[5] = tested on: Malme-3M; assay: In vitro inhibitory activity against melanoma MALME-3M cancer cell line; settings: Homo sapiens; procedure, shortened: as §1
[6] = tested on: HCT-116; assay: In vitro inhibitory activity against colon HCT116 cancer cell line; settings: Homo sapiens; procedure, shortened: as §1
[7] = tested on: COLO 205; assay: In vitro inhibitory activity against colon COLO-205 cancer cell line; settings: Homo sapiens; procedure, shortened: as §1
[8] = tested on: U-251; assay: In vitro inhibitory activity against CNS U-251 cancer cell line; settings: Homo sapiens; procedure, shortened: as §1
[9] = tested on: RXF 393; assay: In vitro inhibitory activity against renal RXF-393 cancer cell line; settings: Homo sapiens; procedure, shortened: as §1
[10] = tested on: ACHN; assay: In vitro inhibitory activity against renal ACHN cancer cell line; settings: Homo sapiens; procedure, shortened: as §1
[11] = tested on: K562; assay: In vitro inhibitory activity against leukemia K-562 cancer cell line; settings: Homo sapiens; procedure, shortened: as §1
[12] = tested on: HOP-92; assay: In vitro inhibitory activity against non small lung HOP-92 cancer cell line; settings: Homo sapiens; procedure, shortened: as §1
[13] = tested on: HL-60; assay: In vitro inhibitory activity against leukemia HL-60(TB) cancer cell line; settings: Homo sapiens
Procedure, shortened: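 Tested in the NCI in vitro disease-oriented human tumour cell line screen. Growth inhibition was read from dose-response curves and reported as log GI50, the compound concentration that inhibits cell growth by 50%.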

[14] = In vitro inhibitory activity against small cell lung DMS 273 cancer cell line; settings: Homo sapiens, Cancer cell lines; procedure, shortened: as §1
[15] = tested on: IGROV-1; assay: In vitro inhibitory activity against ovarain IGROV1 cancer cell line; settings: Homo sapiens; procedure, shortened: as §1
[16] = tested on: UACC-62; assay: In vitro inhibitory activity against melanoma UACC-62 cancer cell line; settings: Homo sapiens; procedure, shortened: as §1
[17] = tested on: MDA-N; assay: In vitro inhibitory activity against breast MDA-N cancer cell line; settings: Homo sapiens; procedure, shortened: as §1
[18] = tested on: MCF7; assay: In vitro inhibitory activity against breast MCF-7 cancer cell line; settings: Homo sapiens; procedure, shortened: as §1
[19] = tested on: DU-145; assay: In vitro inhibitory activity against prostate DU-145 cancer cell line; settings: Homo sapiens; procedure, shortened: as §1
[20] = tested on: PC-3; assay: In vitro inhibitory activity against prostate PC-3 cancer cell line; settings: Homo sapiens; procedure, shortened: as §1

SMILES | GI50 [1] [nM] | GI50 [2] [nM] | GI50 [3] [nM] | GI50 [4] [nM] | GI50 [5] [nM] | GI50 [6] [nM] | GI50 [7] [nM] | GI50 [8] [nM] | GI50 [9] [nM] | GI50 [10] [nM] | GI50 [11] [nM] | GI50 [12] [nM] | GI50 [13] [nM] | GI50 [14] [nM] | GI50 [15] [nM] | GI50 [16] [nM] | GI50 [17] [nM] | GI50 [18] [nM] | GI50 [19] [nM] | GI50 [20] [nM]
O=C(Cc1ccccc1F)NC1=C(Cl)C(=O)c2ccccc2C1=O | 240 | 214 | 933 | 174 | 1700 | 427 | 1910 | 331 | 166 | 479 | 295 | 1100 | 282 | 1290 | 676 | 331 | – | – | – | –
CC/N=C1/C(=O)c2ccccc2C(O)=C1NC(=O)c1cc(OC)cc(OC)c1 | 1910 | 372 | 525 | – | 776 | 417 | 3470 | 525 | 324 | 977 | 490 | 1120 | 407 | – | 1550 | 355 | 120 | 372 | 2690 | 380
CCn1c(C)nc2c1C(=O)c1ccccc1C2=O | 2690 | 240 | 50.1 | 275 | 2510 | 1230 | 355 | 1910 | 27500 | – | 1660 | 1620 | 16600 | 1660 | 2040 | 4900 | – | 676 | – | –
